The target in experiment [1] is T1, Sodium-dependent noradrenaline transporter (Homo sapiens, UniProt P23975). The experiment is described as follows: Inhibition of [3H]norepinephrine uptake at human NET expressed in HEK293 cells after 15 to 20 mins by microbeta scintillation counting method. It counts as cell-based. In a few lines:
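HEK-293 cells transfected with the human transporter (DAT or NET) were given the radiolabeled substrate, [³H]-DA for DAT or [³H]-NE for NET, at 20 nM in the assay. Uptake was measured by liquid scintillation counting. Single-concentration lines are percent reuptake inhibition at the stated concentration.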

Experiment [2] addresses T2, Sodium-dependent serotonin transporter (Homo sapiens, UniProt P31645). The experiment is described as follows: Inhibition of [3H]serotonin uptake at human SERT expressed in HEK293 cells after 15 to 20 mins by microbeta scintillation counting method. The class given is cell-based.
Target sequence in this assay (P31645 whole entry): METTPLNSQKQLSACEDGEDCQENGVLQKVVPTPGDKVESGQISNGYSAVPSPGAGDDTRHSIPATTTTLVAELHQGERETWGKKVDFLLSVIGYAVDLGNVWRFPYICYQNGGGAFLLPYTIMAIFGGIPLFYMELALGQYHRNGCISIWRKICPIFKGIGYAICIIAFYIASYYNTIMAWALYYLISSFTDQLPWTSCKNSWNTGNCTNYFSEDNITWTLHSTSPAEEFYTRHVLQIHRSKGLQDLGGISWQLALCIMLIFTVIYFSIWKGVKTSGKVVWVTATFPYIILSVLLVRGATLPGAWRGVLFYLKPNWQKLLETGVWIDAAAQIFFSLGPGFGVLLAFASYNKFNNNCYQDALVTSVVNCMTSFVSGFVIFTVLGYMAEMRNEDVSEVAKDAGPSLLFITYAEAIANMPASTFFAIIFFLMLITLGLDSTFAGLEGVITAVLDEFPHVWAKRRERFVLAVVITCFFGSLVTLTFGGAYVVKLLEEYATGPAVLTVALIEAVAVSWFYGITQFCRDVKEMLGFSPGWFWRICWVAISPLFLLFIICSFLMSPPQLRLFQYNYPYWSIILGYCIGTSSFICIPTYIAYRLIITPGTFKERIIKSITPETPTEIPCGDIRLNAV
For experiment [3], the target named is T1, Sodium-dependent noradrenaline transporter. The experiment is described as follows: Inhibition of [3H]norepinephrine uptake at human NET expressed in HEK293 cells at 10 uM after 15 to 20 mins by microbeta scintillation counting method. The class given is cell-based. In a few lines: (§1)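 HEK-293 cells transfected with the human transporter (DAT or NET) were given the radiolabeled substrate, [³H]-DA for DAT or [³H]-NE for NET, at 20 nM in the assay. Uptake was measured by liquid scintillation counting. Reference inhibitors were venlafaxine HCl, bupropion and GBR12909. Single-concentration lines are percent reuptake inhibition at the stated concentration.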

The target in experiment [4] is T2, Sodium-dependent serotonin transporter. The following applies: HEK293, at 1 µM.
Target sequence in this assay (P31645 whole entry, looked up): as the sequence (P31645 whole entry) above
Experiment [5] shares this target. Kind of experiment: Inhibition of [3H]serotonin uptake at SERT (unknown origin). In a few lines:
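Human serotonin transporter (hSERT) expressed by transfection in HEK-293 cells. [³H]-5-HT at 20 nM, with uptake radioactivity counted by liquid scintillation. Percent reuptake inhibition measured at 1 µM and 10 µM, plus IC50 determination.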
Target sequence in this assay (P31645 whole entry): as above

The target in experiment [6] is T3, Sodium-dependent dopamine transporter (Homo sapiens, UniProt Q01959). The experiment is described as follows: Inhibition of [3H]dopamine uptake at DAT (unknown origin). In a few lines:
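HEK-293 cells transfected with human dopamine transporter (hDAT). Uptake of [³H]-DA at 20 nM, measured by liquid scintillation counting. Test compounds screened as % reuptake inhibition at 1 µM and 10 µM, and IC50 values determined.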

In experiment [7] the target is T3, Sodium-dependent dopamine transporter. Kind of experiment: Inhibition of [3H]dopamine uptake at human DAT expressed in HEK293 cells after 15 to 20 mins by microbeta scintillation counting method. The class given is cell-based. A digest of the protocol: as §1
For experiment [8] the target is unchanged. Kind of experiment: Inhibition of [3H]dopamine uptake at human DAT expressed in HEK293 cells at 1 uM after 15 to 20 mins by microbeta scintillation counting method. The class given is cell-based. In a few lines:
as §1

The target in experiment [9] is T1, Sodium-dependent noradrenaline transporter. The experiment is described as follows: Inhibition of [3H]norepinephrine uptake at NET (unknown origin). In a few lines:
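HEK-293 cells transfected with human norepinephrine transporter (hNET). [³H]-NE at 20 nM as substrate, with uptake read by liquid scintillation counting. Reuptake inhibition recorded at 1 µM and 10 µM test compound, and IC50 derived.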

Experiment [10] has the same target. The conditions noted are these: HEK293, 1 uM.

For orientation: pIC50 means the IC50 on a negative log10 scale, so that one unit is a factor of ten. As a reminder, the inhibition is the relative decrease from the control value, in per cent.

pIC50: −log10 of the molar value. Calls of active or inactive are those of the source. No cut-off for these calls is given here. A value given as a limit tells only on which side of the number the result lay.

T1 sequence (P23975 whole entry): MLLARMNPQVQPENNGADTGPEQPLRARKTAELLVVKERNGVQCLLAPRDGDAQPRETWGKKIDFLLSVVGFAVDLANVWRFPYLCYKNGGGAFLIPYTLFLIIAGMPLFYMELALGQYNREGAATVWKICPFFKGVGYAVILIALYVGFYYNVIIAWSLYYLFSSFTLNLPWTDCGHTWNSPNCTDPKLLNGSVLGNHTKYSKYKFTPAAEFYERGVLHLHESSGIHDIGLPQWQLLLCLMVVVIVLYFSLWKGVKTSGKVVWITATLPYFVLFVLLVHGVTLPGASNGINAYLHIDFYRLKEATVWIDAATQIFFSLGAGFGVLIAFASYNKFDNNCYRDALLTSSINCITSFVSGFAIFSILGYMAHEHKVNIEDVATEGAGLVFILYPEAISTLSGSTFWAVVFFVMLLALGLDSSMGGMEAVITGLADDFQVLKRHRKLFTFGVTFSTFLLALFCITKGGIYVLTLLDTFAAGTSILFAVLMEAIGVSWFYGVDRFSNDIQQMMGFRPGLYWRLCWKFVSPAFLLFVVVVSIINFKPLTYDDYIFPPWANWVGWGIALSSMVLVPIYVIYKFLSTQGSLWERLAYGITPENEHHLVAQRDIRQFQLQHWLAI
T3 sequence (Q01959 whole entry): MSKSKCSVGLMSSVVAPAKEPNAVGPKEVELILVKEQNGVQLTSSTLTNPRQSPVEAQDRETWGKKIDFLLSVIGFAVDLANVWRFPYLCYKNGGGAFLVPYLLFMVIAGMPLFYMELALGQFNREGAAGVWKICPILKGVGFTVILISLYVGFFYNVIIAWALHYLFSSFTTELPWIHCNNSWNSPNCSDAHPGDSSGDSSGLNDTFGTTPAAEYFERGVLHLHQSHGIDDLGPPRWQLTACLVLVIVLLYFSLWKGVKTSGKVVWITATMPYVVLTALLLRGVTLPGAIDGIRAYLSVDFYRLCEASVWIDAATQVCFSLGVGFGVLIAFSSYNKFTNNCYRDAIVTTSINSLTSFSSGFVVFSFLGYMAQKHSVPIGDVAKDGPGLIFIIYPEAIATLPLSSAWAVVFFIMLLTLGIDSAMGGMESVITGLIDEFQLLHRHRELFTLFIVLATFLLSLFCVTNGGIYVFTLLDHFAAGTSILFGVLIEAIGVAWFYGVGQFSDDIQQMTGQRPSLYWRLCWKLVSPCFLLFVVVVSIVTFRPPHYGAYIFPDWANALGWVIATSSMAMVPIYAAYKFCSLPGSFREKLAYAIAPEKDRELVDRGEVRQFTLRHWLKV

Turning to `Clc1ccc(N2CCN(CCCCOc3ccc4ccccc4c3)CC2)c(Cl)c1`, the values for the pIC50 in experiment [1] and in [2] were 5.01 and 5.36, respectively. The inhibition in [3] was found to be 67.7%; in experiment [4], 51%.

On to `O=C(NCCCN1CCC(Cc2ccccc2)CC1)c1ccc2ccccc2c1`, for which the values for the pIC50 in experiment [5] and in experiment [6] were 7.00 and less than 5.00, respectively.

As to `Clc1cccc(N2CCN(CCCOc3ccc4ccccc4c3)CC2)c1Cl`, the inhibition in experiment [3] worked out at 45%; in experiment [4], 37.5%.

Turning to `O=C(NCCCN1CCN(c2cccc(Cl)c2Cl)CC1)c1ccc2ccccc2c1`, in experiment [7], the pIC50 was less than 5.00.

Turning to `c1ccc(CC2CCN(CCOc3ccc4ccccc4c3)CC2)cc1`, in experiment [4], the inhibition is 12.1%. For the same compound, the inhibition entry in experiment [8] is “inactive”.

Take `c1ccc(N2CCN(CCOc3ccc4ccccc4c3)CC2)cc1`: the results for the inhibition in experiment [3], in [4] and in experiment [8] were 28%, 7.2% and 9%, respectively.

On to `Brc1ccc(N2CCN(CCCCOc3ccc4ccccc4c3)CC2)cc1`, for which the pIC50 is 4.59 in [1] and 4.97 in [2]. Also, the inhibition in experiment [3] and in experiment [4] was 66.3% throughout.

Take `c1ccc(N2CCN(CCCCOc3ccc4ccccc4c3)CC2)nc1`: the inhibition worked out at 59% in experiment [3] and 45.3% in experiment [4].

On to `Cc1cccc(C)c1N1CCN(CCOc2ccc3ccccc3c2)CC1`, for which the values for the inhibition in [3], in [4] and in experiment [8] were 74.9%, 24.6% and 19%, respectively.

For the compound `Clc1ccc(N2CCN(CCCCOc3ccc4ccccc4c3)CC2)cc1`, the results for the inhibition in [3] and in experiment [4] were 69.3% and 49%, respectively.

As to `c1ccc(CC2CCN(CCCOc3ccc4ccccc4c3)CC2)cc1`, the negative logarithm of the IC50 (pIC50) was 5.60 in experiment [1] and 6.00 in experiment [2]. Also, the inhibition is 92.2% in experiment [3] and 51% in [4].

As to `Clc1ccc(N2CCN(CCCOc3ccc4ccccc4c3)CC2)cc1`, the inhibition was 25.7% in [3] and 28.4% in experiment [4].

`c1ccc(N2CCN(CCCOc3ccc4ccccc4c3)CC2)cc1`: the inhibition in experiment [3] is 79.6%; in [4], 27%.

Take `Clc1cccc(N2CCN(CCCCOc3ccc4ccccc4c3)CC2)c1`: the results for the inhibition in experiment [3] and in experiment [4] were 63.7% and 27.5%, respectively.

Take `FC(F)(F)c1ccc(N2CCN(CCCCOc3ccc4ccccc4c3)CC2)cc1`: the pIC50 was 4.69 in [1] and 6.17 in experiment [2]. Further, the inhibition worked out at 68.3% in experiment [3] and 59.2% in experiment [4].

`c1cnc(N2CCN(CCOc3ccc4ccccc4c3)CC2)nc1` registered an inhibition in [4] of 57%. Further, in experiment [8], the inhibition entry was “inactive”.

On to `Fc1ccc(N2CCN(CCCOc3ccc4ccccc4c3)CC2)cc1`, for which the inhibition amounted to 23.3% in experiment [3] and 45.4% in experiment [4].

With `COc1ccccc1N1CCN(CCCOc2ccc3ccccc3c2)CC1`, the pIC50 in [1] is 5.92; in experiment [2], 5.98. For the same compound, the inhibition was determined as 85.3% in experiment [3] and 56.4% in experiment [4].

As for `c1ccc(C2CCN(CCCn3nnnc3C(c3ccccc3)c3ccccc3)CC2)cc1`, the pIC50 was 6.29 in [9], less than 5.00 in [5] and 7.05 in experiment [6].

As for `COc1ccccc1N1CCN(CCOc2ccc3ccccc3c2)CC1`, the inhibition was found to be 21% in [3], 48.7% in experiment [4] and 19% in [8].

For the compound `Brc1ccc(N2CCN(CCOc3ccc4ccccc4c3)CC2)cc1`, the inhibition in experiment [3] worked out at 52.8%; in [4], 9%; in [8], 19%.

For `COc1ccccc1N1CCN(CCCCOc2ccc3ccccc3c2)CC1`, the figures for the negative logarithm of the IC50 (pIC50) in experiment [1] and in experiment [2] were 4.53 and 5.29, respectively. Besides, the inhibition is 68% in experiment [3] and 51.3% in experiment [4].

In the case of `Clc1cccc(N2CCN(CCCCOc3ccc4ccccc4c3)CC2)c1Cl`, the inhibition worked out at 60.7% in [3] and 36.8% in experiment [4].

Regarding `Clc1ccc(N2CCN(CCOc3ccc4ccccc4c3)CC2)c(Cl)c1`, the inhibition in [3] was 47.3%; in [4], 61.4%; in [8], 48.5%.

Regarding `c1cnc(N2CCN(CCCCOc3ccc4ccccc4c3)CC2)nc1`, the inhibition worked out at 31% in experiment [3] and 32% in experiment [4].

Take `Fc1ccc(N2CCN(CCOc3ccc4ccccc4c3)CC2)cc1`: the pIC50 in [1] was 5.29; in experiment [2], 5.55. The values for the inhibition in experiment [3], in [4] and in [8] were 80.8%, 60.5% and 35.6%, respectively.

In the case of `CC(NC(C)(C)C)C(=O)c1cccc(Cl)c1` (stereo unspecified), the results for the inhibition in [3] and in experiment [8] were 61.5% and 78.3%, respectively.

`Fc1ccc(C(OCCN2CCN(c3ccccn3)CC2)c2ccc(F)cc2)cc1` had a pIC50 in experiment [2] of 6.24.

Take `Clc1ccc(N2CCN(CCOc3ccc4ccccc4c3)CC2)cc1`: the inhibition in [3] was found to be 28%; in [4] it was 20.1%; in experiment [8] it was 2%.

With `Brc1ccc(N2CCN(CCCOc3ccc4ccccc4c3)CC2)cc1`, the values for the pIC50 in [1] and in experiment [2] were 5.55 and 6.08, respectively. Also, the inhibition in experiment [3] is 80%; in [4] it was 54.9%.

Consider `Cc1cccc(C)c1N1CCN(CCCCOc2ccc3ccccc3c2)CC1`, for which the inhibition in experiment [3] was determined as 74.4%; in [4], 38.3%.

For `FC(F)(F)c1ccc(N2CCN(CCOc3ccc4ccccc4c3)CC2)cc1`, the inhibition turned out to be 23.1% in [3], 8.2% in [4] and 31.3% in [8].

Consider `Clc1cccc(N2CCN(CCOc3ccc4ccccc4c3)CC2)c1Cl`, for which the inhibition in experiment [3] was 20%; in experiment [4], 26.7%. Also, the inhibition entry in [8] was “inactive”.

In the case of `c1ccc(N2CCN(CCCOc3ccc4ccccc4c3)CC2)nc1`, the inhibition in experiment [3] worked out at 68.7%; in [4], 46.2%.

In [2], `Fc1cccc(F)c1N1CCN(CCCn2nnnc2C(c2ccccc2)c2ccccc2)CC1` had a pIC50 of less than 5.00.

Regarding `Fc1ccc(N2CCN(CCCCOc3ccc4ccccc4c3)CC2)cc1`, the negative logarithm of the IC50 (pIC50) in experiment [1] is 5.43; in [2], 5.50. The inhibition in [3] stood at 74.3%; in [4] it was 71%.

As to `c1cnc(N2CCN(CCCOc3ccc4ccccc4c3)CC2)nc1`, the inhibition in experiment [3] came to 47.3%; in experiment [4] it was 23.8%.

As to `c1ccc(CC2CCN(CCCCOc3ccc4ccccc4c3)CC2)cc1`, the inhibition in experiment [3] was determined as 80.7%; in [4], 31.9%.

For `Cc1cccc(C)c1N1CCN(CCCOc2ccc3ccccc3c2)CC1`, the inhibition in experiment [3] came out at 86.5%; in experiment [4], 35.1%.

Take `c1ccc(N2CCN(CCOc3ccc4ccccc4c3)CC2)nc1`: the pIC50 in experiment [1] was 4.62; in experiment [2] it was 5.97. The inhibition in experiment [3] was found to be 66%; in [4], 54%. In addition, the inhibition result in [8] is “inactive”.

In experiment [10], `COc1ccc(C(CN(C)C)C2(O)CCCCC2)cc1` (stereo unspecified) returned an inhibition of 52.6%.

On to `c1ccc(N2CCN(CCCCOc3ccc4ccccc4c3)CC2)cc1`, for which the inhibition in [3] came to 86.4%; in experiment [4], 41.2%.

`Clc1cccc(N2CCN(CCOc3ccc4ccccc4c3)CC2)c1`: the pIC50 in experiment [1] is 5.23; in experiment [2] it was 5.73. Moreover, the inhibition came out at 83.1% in experiment [3] and 85.3% in [4]. Besides, in experiment [8], the inhibition result was “inactive”.

Values taken from ChEMBL document CHEMBL4270660, “Design, synthesis, and systematic evaluation of 4-arylpiperazine- and 4-benzylpiperidine napthyl ethers as inhibitors of monoamine neurotransmitters reuptake” (Bioorg Med Chem, 2018).
